High-throughput results as filed in PubChem BioAssay.
MC4R antag cAMP = human MC4R antagonism in cAMP assay; 360,000 compounds, 0.48% hits; MC4R-expressing cells, MTII-stimulated cAMP, LANCE TR-FRET; inhibition, % at 6.5 µM; P32245;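 active means inhibition above its plate's cutoff, the mean of tested wells on that plate plus 3 SD, cut at about 29% in these data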
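material = U2OS cells stably expressing human melanocortin 4 receptor (MC4R) | also added = Melanotan II challenge | dosing = single nominal compound dose of 6.5 µM | detection = TR-FRET with Eu-cAMP and labeled anti-cAMP, 671 nm | replication = singlicate | timing = compound 30 min, challenge 1 h, detection 1 h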
PfG6PD inh = PfG6PD (Plasmodium falciparum) enzyme inhibition | inhibition, % at 20 µM | PfGluPho enzyme, NADPH resazurin-diaphorase fluorescence | 350,000 compounds, 0.78% hits;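 active means inhibition reaching at least a set limit at 20 µM in the primary screen, cut at about 59% in these data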
MC4R ag barr = human MC4R agonism via beta-arrestin | P32245 | U2OS MC4R beta-arrestin complementation, luminescence; percent of melanotan II response, DMSO zero | activation, % at 8.9 µM | 360,000 compounds, 0.98% hits | AID 540308;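 active means activation above a per-plate cutoff, the mean activation of sample wells on that plate plus 3 SD, cut at about 8% in these data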
ABHD5-PLIN5 inh = ABHD5-PLIN5 protein interaction inhibition; Q00G26+Q8WTS1; inhibition, % at 4 µM; Split G. princeps luciferase complementation, luminescence, 4 h; AID 602281; 360,000 compounds, 0.78% hits;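 active means inhibition above the mean inhibition across every tested compound plus 3 SD, cut at about 22% in these data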
Target sequence (Q00G26 whole entry, looked up): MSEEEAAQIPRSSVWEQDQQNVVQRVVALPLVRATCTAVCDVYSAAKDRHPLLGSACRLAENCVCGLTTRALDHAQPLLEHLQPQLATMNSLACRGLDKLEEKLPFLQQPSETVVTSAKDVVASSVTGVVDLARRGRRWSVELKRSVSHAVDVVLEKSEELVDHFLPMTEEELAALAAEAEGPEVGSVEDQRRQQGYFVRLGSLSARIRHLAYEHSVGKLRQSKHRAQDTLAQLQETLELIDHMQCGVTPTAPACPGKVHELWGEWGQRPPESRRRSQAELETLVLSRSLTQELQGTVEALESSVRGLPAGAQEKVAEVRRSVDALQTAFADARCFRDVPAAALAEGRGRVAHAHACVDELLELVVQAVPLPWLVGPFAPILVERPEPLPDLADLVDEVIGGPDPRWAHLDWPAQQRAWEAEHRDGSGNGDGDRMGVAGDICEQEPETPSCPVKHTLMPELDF
Target sequence (Q8WTS1 whole entry, looked up): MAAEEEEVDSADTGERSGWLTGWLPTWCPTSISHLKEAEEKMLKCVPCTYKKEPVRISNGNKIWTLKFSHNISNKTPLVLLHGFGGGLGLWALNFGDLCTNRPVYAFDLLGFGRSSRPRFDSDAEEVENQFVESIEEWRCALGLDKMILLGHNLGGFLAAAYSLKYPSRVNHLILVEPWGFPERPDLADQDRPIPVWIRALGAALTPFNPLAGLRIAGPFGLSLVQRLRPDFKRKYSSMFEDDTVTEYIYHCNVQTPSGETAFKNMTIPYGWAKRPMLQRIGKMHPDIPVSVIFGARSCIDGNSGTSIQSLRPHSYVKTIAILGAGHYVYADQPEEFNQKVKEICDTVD
B2AR ag = activates human beta-2 adrenergic receptor causing internalization | P07550 | Am2.2-beta2AR cells, FAP receptor internalization, flow cytometry | response, % (test concentration not listed) | 340,000 compounds, 0.43% hits;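 active means response above a set limit, near 3 SD of response in nonfluorescent compounds, cut at about 42% in these data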
ABHD5 PLIN5 conf = ABHD5-PLIN5 interaction inhibition, confirmed | inhibition, % at 4 µM | biochemical ABHD5-PLIN5 interaction, luminescence | 2,200 compounds, 67% hits | shares compounds with ABHD5-PLIN5 inh; in the data active means inhibition above about 23%
HNF4 split-luc = counter-screen for ABHD5-PLIN5 inhibitors: HNF4 split-luciferase. shares compounds with ABHD5-PLIN5 inh. HNF4 dimerization, luminescence, biochemical. inhibition, % at 4 µM. 2,200 compounds, 77% hits. AID 651674;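 active means mean inhibition across replicate wells exceeding the computed hit threshold, cut at about 13% in these data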;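 further: light from luciferase halves that rejoin when HNF4 fusion proteins dimerize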
Numbers stand for hits; . = inactive; / = no result given. In the library only some 3% were active in any assay of this set; here they are far more common.

SMILES	MC4R antag cAMP	PfG6PD inh	MC4R ag barr	ABHD5-PLIN5 inh	B2AR ag	ABHD5 PLIN5 conf	HNF4 split-luc
C=CCn1c(SCC(=O)NC2CCCC2)nc2scc(-c3ccco3)c2c1=O	.	.	.	43	.	36	86
CCOC(=O)C1CCCN(C(=O)c2cc(Nc3ccc(OC)cc3)nc3ccccc23)C1 (configuration not stated)	.	.	.	28.6	.	42.3	/
Cc1nnc(NC(=O)CSc2nc3ccccc3o2)s1	.	.	.	.	.	/	/
CCOC(=O)[C@]12CCCC=C1N(CCC1=CCCCC1)C(=O)[C@H](CC(=O)NCc1cccs1)C2	/	/	/	.	/	/	/
Cc1ccc(CC2S/C(=C(/C#N)C(=O)NCc3ccco3)N(c3ccccc3)C2=O)cc1 (configuration not stated)	.	.	.	23.4	.	.	12.8
COC(=O)c1ccc(/C=C/C(=O)c2ccc(OC)cc2)cc1	.	.	.	.	.	/	/
S=C(NCCc1ccccn1)NC1CC2CCC1C2 (configuration not stated)	.	.	.	62.5	.	.	.
O=C(Nc1cccc(N2C(=O)C=CC2=O)c1)c1cccs1	.	/	.	30	53	48	96
Cc1ccc(S(=O)(=O)N2CC(C)C(=O)CC2C)cc1 (configuration not stated)	.	.	.	.	.	/	/
Nc1ccccc1SC(CC(=O)c1ccccc1)c1ccccc1 (configuration not stated)	.	.	.	68	/	.	79
CC(C)(C)c1ccc(/C=C/C(=O)Nc2ccncc2)cc1	.	.	.	.	.	/	/
CN(C)CCOC1(Cc2ccc(F)cc2)CCC(C(C)(C)C)CC1 (configuration not stated)	.	.	.	25.2	.	32.7	.
Cc1[nH]c(=O)[nH]c(=O)c1S(=O)(=O)N1CCCCC1	.	.	.	29.2	.	.	15.8
NC(Cc1ccc(C(F)(F)F)cc1)c1csc(Nc2ccccn2)n1 (configuration not stated)	.	/	.	.	/	/	/
O=C(NCc1ccccc1)C(c1cccc2ccccc12)n1c(=O)c(-c2cc3ccccc3[nH]2)nc2ccccc21 (configuration not stated)	/	/	/	.	/	/	/
Cc1ccc(C(=O)Cn2c(NCCO)nc3ccccc32)cc1	.	.	.	.	.	/	/
C=CCNc1oc(-c2cccc(Cl)c2)nc1C#N	.	.	.	23.7	.	47.3	41.4
Cc1cc(C)c2c(n1)SCC(=O)N2CC(=O)Nc1cccc(Cl)c1	.	.	.	.	.	/	/
O=[N+]([O-])c1cccc(-n2cc3ccc([N+](=O)[O-])cc3n2)c1	.	.	.	.	.	/	/
OC1CC2CCC(C1)N2CCCN1c2ccccc2Sc2ccc(Cl)cc21 (configuration not stated)	.	.	.	27.1	.	.	16.1
Cc1ccccc1NC(=O)Cc1nc(COC(=O)c2ccc(S(C)(=O)=O)c([N+](=O)[O-])c2)cs1	.	.	.	26.8	.	34.8	42.5
Cc1cccc(C)c1NC(=O)C(c1ccnc2ccccc12)n1c(=O)c(-c2ccco2)nc2ccccc21 (configuration not stated)	/	/	/	45	/	52	13
COc1cc(/C=C/C(=O)c2ccc(C)cc2)ccc1OCC#N	.	.	.	45.0	.	72.4	54.3
CCOc1cc(C=C(C(=O)OC)C(=O)OC)ccc1OCc1ccc([N+](=O)[O-])cc1	.	.	.	65.7	.	96.2	89.7
C#CCOCCOCCOCCNc1nc(N2CCN(C(=O)CCCCCCCCCCNC(=O)Cn3cc(C[C@@H](C)O)nn3)CC2)nc(N2CCN(C(=O)CCCCCCCCCCNC(=O)[C@H](CCCCN)n3cc(CCCC(=O)O)nn3)CC2)n1	.	.	.	36	.	.	14
SMILES	MC4R antag cAMP	PfG6PD inh	MC4R ag barr	ABHD5-PLIN5 inh	B2AR ag	ABHD5 PLIN5 conf	HNF4 split-luc
O=C(Cc1ccc(Cl)cc1)N/N=C1\CCCc2ccccc21	.	.	.	.	.	/	/
COc1ccc(CN(C)CCCn2ccc(NC(=O)OCc3ccccc3)nc2=O)cc1OC	.	.	.	.	/	/	/
CC(/C=C/c1ccccc1)=N/NC(=O)c1cccc(Br)c1	.	.	.	.	.	/	/
CCN1CCN(Cc2ccc(NC(=O)c3cc(NC(=O)c4ccno4)cc(OC)c3)cc2C(F)(F)F)CC1	.	.	.	.	.	/	/
Cc1cc(C(F)(F)F)nn1Cc1ccc(C(=O)NCc2ccco2)o1	.	.	.	23	.	29	23
CC(C(Sc1ccccc1N)c1ccccc1)[N+](=O)[O-] (configuration not stated)	.	.	.	27	.	63	77
Cc1cccnc1C(c1ccc(F)cc1)N(C)C(=O)C1CCN(CCCOc2ccc(F)cc2)CC1 (configuration not stated)	.	/	.	.	/	/	/
CN1CCN(C2=Cc3ccc(Cl)cc3Sc3ccc(F)cc32)CC1	.	.	.	28.7	.	.	.
CN(C)CCOc1ccc(/C(=C(/CCCl)c2ccccc2)c2ccccc2)cc1	.	.	.	45.6	.	74.7	35.3
Cc1ccccc1NC1=CC(=O)CC(C)(C)C1	.	.	.	.	.	/	/
CC(C)c1nc2sc3c(NCc4ccco4)ncnc3c2c2c1COC(C)(C)C2	.	.	.	.	.	/	/
Cc1cc(C)n(-c2nc(N(C)C)nc(N(C)C)n2)n1	.	.	.	.	.	/	/
O=C(NNc1c2ccccc2nc2ccccc12)c1ccccc1O	.	.	.	25.8	53.0	25.3	18.4
O=C/C(=C\Nc1ccccn1)c1nc2ccccc2o1	.	.	.	23.9	.	.	26.6
CCOc1ccccc1/C=C/c1nc2ccccc2[nH]c1=O	.	.	.	26.9	.	50.0	46.4
O=C(C=Cc1cccc(O)c1)c1ccccc1O	.	.	.	44.6	56.0	93.5	75.1
Cc1sc2ncn(CC(=O)NCc3ccco3)c(=O)c2c1-c1ccc(F)cc1	.	.	.	28.7	.	55.9	61.7
Cc1ccc(-n2c(=O)cc(N3CCN(C(=O)c4ccco4)CC3)[nH]c2=O)cc1	.	.	.	36.5	.	.	.
COC(=O)[C@H](CCSC)NC(=O)Cn1cnc2c(OCc3ccccc3)ncnc21	.	.	.	.	.	/	/
CC1CCCN(C(=O)c2cc3ccccc3cc2O)C1 (configuration not stated)	.	.	.	.	.	/	/
CCC(Cc1ccccc1)OC(=O)c1ccccc1C(=O)O (configuration not stated)	.	.	.	.	.	/	/
COC(=O)C1CCN(c2cc(=O)n(-c3ccc(OC)cc3)c(=O)[nH]2)CC1	.	.	.	24.3	.	.	.
CCCCN(C(=O)c1cc2c(s1)CCC2)c1c(N)n(CCC)c(=O)[nH]c1=O	.	.	.	.	.	/	/
O=C(C=Cc1ccccc1O)c1ccccc1O	.	.	.	73.5	.	98.0	90.5
Cc1ccc(S(=O)(=O)NC(=O)C2(C)CCN2C(=O)CC2CCCC2)nc1 (configuration not stated)	.	/	.	.	/	/	/
CC1CCc2sc(C(=O)N3CCC(C(N)=O)CC3)cc2C1 (configuration not stated)	.	.	.	.	.	/	/
Cc1cc(C)c2c(=O)n3c(nc2c1)C(Cc1ccc(O)cc1)NC(=O)c1cccnc1-3 (configuration not stated)	.	.	.	.	/	/	/
